Our source for the Activity values is ChEMBL document CHEMBL1155278, “3,4-Diaryl-isoxazoles and -imidazoles as potent dual inhibitors of p38alpha mitogen activated protein kinase and casein kinase 1delta” (J Med Chem, 2009).

Assay [1] concerns the target T1, Serine/threonine-protein kinase Sgk1 (Homo sapiens) (UniProt O00141).
T1 sequence (whole entry): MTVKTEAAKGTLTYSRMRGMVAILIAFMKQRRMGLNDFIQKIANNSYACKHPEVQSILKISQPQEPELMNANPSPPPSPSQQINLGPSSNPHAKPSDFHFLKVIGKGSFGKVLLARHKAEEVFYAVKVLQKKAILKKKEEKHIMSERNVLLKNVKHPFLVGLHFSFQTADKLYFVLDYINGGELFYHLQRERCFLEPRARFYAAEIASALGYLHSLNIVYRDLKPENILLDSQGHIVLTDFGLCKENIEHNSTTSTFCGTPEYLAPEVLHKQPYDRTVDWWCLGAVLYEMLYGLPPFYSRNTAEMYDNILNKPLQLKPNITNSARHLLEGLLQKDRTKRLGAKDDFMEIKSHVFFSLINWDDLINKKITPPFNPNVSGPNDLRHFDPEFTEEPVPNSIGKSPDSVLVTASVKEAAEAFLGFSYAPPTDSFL
Put plainly: Inhibition of SGK1 assessed as residual activity at 10 uM by Cherenkov counting relative to control in presence of 20 uM ATP. In outline: (§1)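 Single-concentration profiling at 10 μM in a 78-kinase panel. Kinase activity is expressed as a percentage of control assays run without compound.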

The target of assay [2] is T2, MAP kinase-activated protein kinase 5 (Homo sapiens) (UniProt Q8IW41).
T2 sequence (whole entry): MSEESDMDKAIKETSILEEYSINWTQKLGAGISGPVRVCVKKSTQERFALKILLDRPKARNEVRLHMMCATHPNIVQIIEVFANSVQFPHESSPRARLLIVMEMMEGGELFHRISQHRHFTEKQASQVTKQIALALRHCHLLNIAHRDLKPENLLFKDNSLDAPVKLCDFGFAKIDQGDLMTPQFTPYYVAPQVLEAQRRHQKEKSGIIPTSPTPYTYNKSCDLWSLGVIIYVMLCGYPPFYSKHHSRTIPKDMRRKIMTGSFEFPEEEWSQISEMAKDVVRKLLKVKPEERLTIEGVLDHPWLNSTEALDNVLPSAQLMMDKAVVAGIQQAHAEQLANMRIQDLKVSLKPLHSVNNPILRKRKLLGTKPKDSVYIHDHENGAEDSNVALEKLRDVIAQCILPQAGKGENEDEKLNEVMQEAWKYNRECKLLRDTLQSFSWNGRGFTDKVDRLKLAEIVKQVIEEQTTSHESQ
Put plainly: Inhibition of PRAK assessed as residual activity at 10 uM by Cherenkov counting relative to control in presence of 20 uM ATP. In outline: as §1

The target of assay [3] is Calcium/calmodulin-dependent protein kinase type 1 (Homo sapiens) (UniProt Q14012). As to the kind of experiment: Inhibition of CAMK1 assessed as residual activity at 10 uM by Cherenkov counting relative to control in presence of 50 uM ATP. Put shortly:
(§2)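 Single-point profiling at 10 µM in a panel of 78 protein kinases. Kinase activity is expressed as a percentage relative to control assays without compound.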

The target in assay [4] is Glycogen synthase kinase-3 beta (Homo sapiens) (UniProt P49841). As to the kind of experiment: Inhibition of GSK3-beta assessed as residual activity at 10 uM by Cherenkov counting relative to control in presence of 5 uM ATP. Put shortly:
as §2

Assay [5] deals with Aurora kinase C (Homo sapiens) (UniProt Q9UQB9). As to the kind of experiment: Inhibition of Aurora C assessed as residual activity at 10 uM by Cherenkov counting relative to control. In outline: as §2
Assay [6] concerns the target T3, Serine/threonine-protein kinase BRSK2 (Homo sapiens) (UniProt Q8IWQ3).
T3 sequence (whole entry): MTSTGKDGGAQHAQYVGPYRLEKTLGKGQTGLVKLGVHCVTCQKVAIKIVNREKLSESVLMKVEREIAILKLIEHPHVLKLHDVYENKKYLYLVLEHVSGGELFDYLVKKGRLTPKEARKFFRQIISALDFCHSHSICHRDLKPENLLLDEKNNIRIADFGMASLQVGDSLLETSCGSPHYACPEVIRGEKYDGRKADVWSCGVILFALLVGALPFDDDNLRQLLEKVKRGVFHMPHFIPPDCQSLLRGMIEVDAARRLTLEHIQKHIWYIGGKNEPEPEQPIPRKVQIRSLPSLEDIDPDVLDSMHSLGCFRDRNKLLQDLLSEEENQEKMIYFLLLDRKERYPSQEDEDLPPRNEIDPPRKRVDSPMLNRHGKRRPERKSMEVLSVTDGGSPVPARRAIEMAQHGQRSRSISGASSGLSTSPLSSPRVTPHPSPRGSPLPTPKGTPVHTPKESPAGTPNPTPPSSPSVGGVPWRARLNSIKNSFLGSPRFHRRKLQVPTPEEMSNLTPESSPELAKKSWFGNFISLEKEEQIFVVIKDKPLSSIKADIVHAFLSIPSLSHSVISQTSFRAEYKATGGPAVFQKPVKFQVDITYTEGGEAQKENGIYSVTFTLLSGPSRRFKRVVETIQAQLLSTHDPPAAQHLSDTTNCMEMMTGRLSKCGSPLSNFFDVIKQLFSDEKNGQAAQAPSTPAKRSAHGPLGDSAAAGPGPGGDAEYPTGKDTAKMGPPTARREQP
As to the kind of experiment: Inhibition of BRSK2 assessed as residual activity at 10 uM by Cherenkov counting relative to control in presence of 50 uM ATP. Put shortly:
as §2

In assay [7] the target is Serine/threonine-protein kinase pim-3 (Homo sapiens) (UniProt Q86V86). As to the kind of experiment: Inhibition of PIM3 assessed as residual activity at 10 uM by Cherenkov counting relative to control in presence of 20 uM ATP.
For assay [8], the target named is Proto-oncogene tyrosine-protein kinase Src (Homo sapiens) (UniProt P12931). As to the kind of experiment: Inhibition of Src assessed as residual activity at 10 uM by Cherenkov counting relative to control in presence of 50 uM ATP. In outline: as §1
Assay [9] addresses Tyrosine-protein kinase Lck (Homo sapiens) (UniProt P06239). Put plainly: Inhibition of Lck assessed as residual activity at 10 uM by Cherenkov counting relative to control in presence of 50 uM ATP.
Assay [10] deals with Rho-associated protein kinase 2 (Homo sapiens) (UniProt O75116). Put plainly: Inhibition of ROCK2 assessed as residual activity at 0.1 uM by Cherenkov counting relative to control in presence of 20 uM ATP. Put shortly:
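Single-concentration screen at 0.1 μM in a 76-kinase panel. ATP for each kinase was set near its Km for ATP. Residual activity is given as a percentage of control assays without compound, mean of n = 3 ± SD.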

The target in assay [11] is Serine/threonine-protein kinase pim-2 (Homo sapiens) (UniProt Q9P1W9). Put plainly: Inhibition of PIM2 assessed as residual activity at 0.1 uM by Cherenkov counting relative to control in presence of 5 uM ATP. Put shortly: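 Single-concentration selectivity screen at 0.1 μM against a panel of 76 protein kinases. Each kinase was run at an ATP level approximating its Km for ATP. Output is mean residual activity as % of the control assay without compound, n = 3 ± SD.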
Sequence of Serine/threonine-protein kinase pim-2 (Homo sapiens) (Q9P1W9 whole entry, looked up): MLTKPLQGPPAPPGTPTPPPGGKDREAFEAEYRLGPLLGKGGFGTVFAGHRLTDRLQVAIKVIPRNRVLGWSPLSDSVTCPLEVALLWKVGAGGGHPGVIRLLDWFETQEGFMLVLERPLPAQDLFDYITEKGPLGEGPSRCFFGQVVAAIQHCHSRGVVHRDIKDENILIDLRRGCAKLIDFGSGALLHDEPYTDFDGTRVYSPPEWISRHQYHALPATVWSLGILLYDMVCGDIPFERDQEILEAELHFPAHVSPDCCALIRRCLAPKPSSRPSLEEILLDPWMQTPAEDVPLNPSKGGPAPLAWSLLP

Sequence of Rho-associated protein kinase 2 (Homo sapiens) (O75116 whole entry, looked up): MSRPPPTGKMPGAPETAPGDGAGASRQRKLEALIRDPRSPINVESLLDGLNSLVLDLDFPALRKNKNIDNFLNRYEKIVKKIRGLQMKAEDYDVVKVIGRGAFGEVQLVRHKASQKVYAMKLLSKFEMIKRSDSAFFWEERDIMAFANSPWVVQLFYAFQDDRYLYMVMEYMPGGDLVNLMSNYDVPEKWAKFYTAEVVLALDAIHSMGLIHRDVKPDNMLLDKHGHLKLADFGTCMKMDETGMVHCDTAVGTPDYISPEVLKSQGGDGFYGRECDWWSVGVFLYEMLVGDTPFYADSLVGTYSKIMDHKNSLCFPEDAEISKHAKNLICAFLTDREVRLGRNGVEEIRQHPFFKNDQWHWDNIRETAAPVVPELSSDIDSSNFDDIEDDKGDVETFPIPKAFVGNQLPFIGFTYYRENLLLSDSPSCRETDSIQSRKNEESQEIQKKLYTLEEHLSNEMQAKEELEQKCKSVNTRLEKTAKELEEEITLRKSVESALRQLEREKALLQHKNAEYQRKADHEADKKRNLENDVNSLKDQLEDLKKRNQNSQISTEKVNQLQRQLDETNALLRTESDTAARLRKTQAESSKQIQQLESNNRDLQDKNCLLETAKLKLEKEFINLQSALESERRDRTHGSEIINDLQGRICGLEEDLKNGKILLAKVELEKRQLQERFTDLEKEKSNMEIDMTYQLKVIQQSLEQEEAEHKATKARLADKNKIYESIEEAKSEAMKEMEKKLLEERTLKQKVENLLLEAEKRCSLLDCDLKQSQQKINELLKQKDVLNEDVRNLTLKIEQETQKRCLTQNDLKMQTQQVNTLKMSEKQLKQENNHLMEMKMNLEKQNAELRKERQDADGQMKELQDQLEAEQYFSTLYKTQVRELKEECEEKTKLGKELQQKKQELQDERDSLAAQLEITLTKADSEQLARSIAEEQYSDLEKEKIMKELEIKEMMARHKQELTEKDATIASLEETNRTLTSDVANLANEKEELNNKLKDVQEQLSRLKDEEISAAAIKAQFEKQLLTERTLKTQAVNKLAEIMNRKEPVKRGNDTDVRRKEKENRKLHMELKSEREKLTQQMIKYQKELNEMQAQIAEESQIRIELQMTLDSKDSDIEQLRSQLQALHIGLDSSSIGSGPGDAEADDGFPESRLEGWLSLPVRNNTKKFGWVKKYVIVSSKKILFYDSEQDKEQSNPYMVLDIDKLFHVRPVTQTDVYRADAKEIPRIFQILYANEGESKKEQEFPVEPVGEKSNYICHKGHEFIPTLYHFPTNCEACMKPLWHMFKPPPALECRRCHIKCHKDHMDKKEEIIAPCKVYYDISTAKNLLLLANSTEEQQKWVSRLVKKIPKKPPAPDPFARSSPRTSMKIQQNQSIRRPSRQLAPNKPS
Sequence of Calcium/calmodulin-dependent protein kinase type 1 (Homo sapiens) (Q14012 whole entry, looked up): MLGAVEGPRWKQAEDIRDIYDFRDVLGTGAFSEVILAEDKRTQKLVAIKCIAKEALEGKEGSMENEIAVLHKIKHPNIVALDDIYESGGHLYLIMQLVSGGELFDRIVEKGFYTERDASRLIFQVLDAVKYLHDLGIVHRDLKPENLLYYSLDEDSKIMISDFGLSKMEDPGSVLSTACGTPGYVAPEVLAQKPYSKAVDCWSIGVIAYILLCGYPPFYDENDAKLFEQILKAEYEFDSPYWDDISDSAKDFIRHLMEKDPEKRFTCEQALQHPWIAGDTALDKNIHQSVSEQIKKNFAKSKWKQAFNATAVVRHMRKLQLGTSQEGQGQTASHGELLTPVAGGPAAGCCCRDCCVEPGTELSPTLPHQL
Sequence of Tyrosine-protein kinase Lck (Homo sapiens) (P06239 2-509 limits assumed): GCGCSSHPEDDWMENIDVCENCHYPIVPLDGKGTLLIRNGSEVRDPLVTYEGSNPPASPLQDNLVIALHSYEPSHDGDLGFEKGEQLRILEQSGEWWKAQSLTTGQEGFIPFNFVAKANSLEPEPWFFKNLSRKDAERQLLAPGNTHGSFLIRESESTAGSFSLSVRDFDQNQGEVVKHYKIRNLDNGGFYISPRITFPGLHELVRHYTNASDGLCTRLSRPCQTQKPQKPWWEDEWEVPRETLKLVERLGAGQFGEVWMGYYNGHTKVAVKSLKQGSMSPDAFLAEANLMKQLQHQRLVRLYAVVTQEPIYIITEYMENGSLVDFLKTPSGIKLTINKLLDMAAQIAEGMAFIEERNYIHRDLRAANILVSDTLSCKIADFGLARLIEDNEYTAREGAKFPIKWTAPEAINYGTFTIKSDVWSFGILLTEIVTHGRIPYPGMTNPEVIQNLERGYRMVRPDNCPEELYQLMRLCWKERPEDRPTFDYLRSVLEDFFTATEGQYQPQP
Sequence of Proto-oncogene tyrosine-protein kinase Src (Homo sapiens) (P12931 2-536 limits assumed): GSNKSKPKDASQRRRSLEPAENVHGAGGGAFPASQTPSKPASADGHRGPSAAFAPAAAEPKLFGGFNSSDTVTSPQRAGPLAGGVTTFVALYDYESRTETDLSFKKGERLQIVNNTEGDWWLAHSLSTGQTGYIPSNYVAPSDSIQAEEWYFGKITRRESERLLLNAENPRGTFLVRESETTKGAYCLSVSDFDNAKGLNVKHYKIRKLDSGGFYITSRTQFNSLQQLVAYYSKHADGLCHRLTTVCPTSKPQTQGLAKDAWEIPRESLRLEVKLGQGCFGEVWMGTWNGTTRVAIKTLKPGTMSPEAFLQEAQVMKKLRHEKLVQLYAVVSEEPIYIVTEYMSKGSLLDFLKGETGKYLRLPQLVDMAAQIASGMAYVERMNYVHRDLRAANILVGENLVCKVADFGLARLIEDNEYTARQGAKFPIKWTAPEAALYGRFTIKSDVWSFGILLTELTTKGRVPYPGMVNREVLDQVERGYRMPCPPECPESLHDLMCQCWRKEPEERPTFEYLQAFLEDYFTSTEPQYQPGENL
Sequence of Glycogen synthase kinase-3 beta (Homo sapiens) (P49841 whole entry, looked up): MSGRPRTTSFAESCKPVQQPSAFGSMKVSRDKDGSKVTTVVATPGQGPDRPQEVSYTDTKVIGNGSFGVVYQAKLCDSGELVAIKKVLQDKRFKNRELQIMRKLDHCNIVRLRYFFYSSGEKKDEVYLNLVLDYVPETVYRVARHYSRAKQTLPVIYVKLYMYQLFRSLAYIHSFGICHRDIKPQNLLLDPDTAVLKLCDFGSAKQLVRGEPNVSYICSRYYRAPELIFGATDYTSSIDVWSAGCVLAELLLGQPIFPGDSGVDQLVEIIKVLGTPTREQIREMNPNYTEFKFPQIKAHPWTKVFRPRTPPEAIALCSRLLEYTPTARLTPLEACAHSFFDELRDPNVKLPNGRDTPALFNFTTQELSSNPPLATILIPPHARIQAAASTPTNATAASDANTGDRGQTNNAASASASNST
Sequence of Aurora kinase C (Homo sapiens) (Q9UQB9 whole entry): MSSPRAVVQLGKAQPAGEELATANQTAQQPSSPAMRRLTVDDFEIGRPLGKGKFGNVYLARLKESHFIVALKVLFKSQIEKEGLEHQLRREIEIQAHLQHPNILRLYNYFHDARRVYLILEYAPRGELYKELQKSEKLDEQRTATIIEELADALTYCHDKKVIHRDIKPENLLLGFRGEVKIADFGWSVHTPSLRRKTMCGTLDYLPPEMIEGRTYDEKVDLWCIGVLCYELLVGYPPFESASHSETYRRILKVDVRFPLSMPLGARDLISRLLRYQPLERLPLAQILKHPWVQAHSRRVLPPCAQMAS

As to `CC(C)c1noc(-c2ccc(F)cc2)c1-c1ccncc1`, the Activity in [1] is 91%; in assay [2], 98%; in [3] it was 76%; in assay [4] it was 85%; in [5] it was 35%; in assay [6], 93%. In addition, the figures for the Activity in assay [7], in assay [8] and in assay [9] were 78%, 90% and 64%, respectively.
For the molecule `CC(C)c1onc(-c2ccc(F)cc2)c1-c1ccncc1`, the Activity in assay [1] worked out at 76%; in assay [2], 88%; in assay [3] it was 75%; in [4], 75%; in assay [5], 110%; in assay [6], 87%. Also, the Activity turned out to be 81% in [7], 72% in [8] and 42% in [9].
On to `COc1ccc(/C=C/C(=O)Nc2cc(-c3[nH]c([S+](C)[O-])nc3-c3ccc(F)cc3)ccn2)c(OC)c1` (configuration not stated), for which the Activity came out at 88% in assay [10] and 101% in assay [11].
For `COc1ccc(/C=C/C(=O)Nc2cc(-c3[nH]c(SC)nc3-c3ccc(F)cc3)ccn2)c(OC)c1` the same measures were 81% and 87%.
